Consider 1 compound from ChEMBL document CHEMBL3045217, “Factors affecting the synergy of thiabendazole, sodium bicarbonate, and heat to control postharvest green mold of citrus fruit” (J Agric Food Chem, 2008).

For series [1], the system named is Penicillium digitatum. Briefly: Fungicidal activity against TBZ-resistant Penicillium digitatum infected Nova mandarins assessed as postharvest green mold incidence at 400 mg/L treated for 1 min at 40 degC at 20 hr after fungal conidial inoculation measured after 5 days of storage at 20 degC in presence of 1% SBC (water Rvb = 76.7%). The series is classed as functional.

Series [2] deals with Penicillium digitatum. As to the kind of experiment: Fungicidal activity against TBZ-resistant Penicillium digitatum infected Nova mandarins assessed as postharvest green mold incidence at 400 mg/L treated for 1 min at 40 degC at 20 hr after fungal conidial inoculation measured after 5 days of storage at 20 degC in presence of 2% SBC (water Rvb = 61.7%). The series is classed as functional.

The subject of series [3] is Penicillium digitatum. Briefly: Fungicidal activity against TBZ-resistant Penicillium digitatum infected Valencia oranges assessed as postharvest green mold incidence at 400 mg/L treated for 1 min at 40 degC at 20 hr after fungal conidial inoculation measured after 7 days of storage at 20 degC (water Rvb = 90.0%). The format is functional.
Series [4] has as its system Penicillium digitatum. Briefly: Fungicidal activity against TBZ-resistant Penicillium digitatum infected Valencia oranges assessed as postharvest green mold incidence at 600 mg/L treated for 1 min at 20 degC at 20 hr after fungal conidial inoculation measured after 7 days of storage at 20 degC in presence of 2% SBC (water Rvb = 40.0%). The series is classed as functional.

Series [5] has as its system Fruit. As to the kind of experiment: Drug residues in Citrus sinensis cvs. Valencia late (Valencia oranges) at 200 mg/L treated for 1 min at 50 degC postharvest measured immediately post-drug treatment by GC analysis. The series is classed as ADME. In short, it runs like this: (§1)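 'Valencia' oranges were dipped 1 min in TBZ at 600 mg/L (20 °C, ±0.5, 1 or 2% wt/vol SBC), 400 mg/L (40 °C, ±SBC) or 200 mg/L (50 °C, alone), then air-dried. They were sampled at 0, 10 and 20 days at 17 °C. Peel of five fruit was frozen, and 5 g of homogenate was extracted with ethyl acetate/hexane (1/1) plus NaCl. The extract was dried under N2, taken up in acetone and analysed by GC. Results are mg/kg on a whole-fruit basis.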

The subject of series [6] is Penicillium digitatum. Briefly: Fungicidal activity against Penicillium digitatum infected Valenica oranges assessed as fruit weight loss at 600 mg/L treated for 1 min at 20 degC postharvest at 20 hr after fungal conidial inoculation measured after 21 days of storage at 17 degC (water Rvb = 7.98%). The format is functional.
The test system of series [7] is Fruit. Briefly: Drug residues in Citrus sinensis cvs. Valencia late (Valencia oranges) at 600 mg/L treated for 1 min at 20 degC postharvest measured after 20 days of storage at 17 degC by GC analysis. The series is classed as ADME. In outline:
as §1

In series [8] the test system is Penicillium digitatum. Briefly: Fungicidal activity against TBZ-sensitive Penicillium digitatum infected Valencia oranges assessed as postharvest green mold incidence at 600 mg/L treated for 1 min at 20 degC at 20 hr after fungal conidial inoculation measured after 7 days of storage at 20 degC in presence of 1% SBC (water Rvb = 30.8%). The format is functional. In short, it runs like this:
(§2)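 Fruit were surface-disinfected in 1 g/L hypochlorite for 30 s, rinsed, dried, then wounded twice equatorially (2 mm × 2 mm rod). Inoculation was a 1 min dip in P. digitatum conidia, 1 × 10^5 conidia/mL final. Fruit were held 20 h at 20 °C and 90% RH, dipped 1 min (SBC wt/vol), and air-dried. Storage was 20 °C, 90% RH. Decay incidence (% fruit with lesions) was scored at 5 d for mandarins and 7 d for oranges. Three replicates of 40 fruit were used; arcsin-transformed data were compared by LSD, p ≤ 0.05.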

The test system of series [9] is Fruit. Briefly: Drug residues in Citrus sinensis cvs. Valencia late (Valencia oranges) at 400 mg/L treated for 1 min at 40 degC postharvest measured after 10 days of storage at 17 degC in presence of 2% SBC by GC analysis. The series is classed as ADME. In short, it runs like this: as §1
The subject of series [10] is Fruit surface. Briefly: Drug residues on Citrus sinensis cvs. Salustiana (Salustiana oranges) fruit surface at 600 mg/L treated for 1 min at 20 degC postharvest measured after overnight incubation at 17 degC in presence of 2% SBC by GC analysis. The series is classed as ADME. In short, it runs like this:
(§3)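 'Salustiana' oranges were washed with water and air-dried. They were dipped 1 or 3 min in TBZ 600 mg/L at 20 or 50 °C, or 1 min in TBZ 600 mg/L plus 2% SBC at 20 °C, then dried overnight at 17 °C in the dark. Surface residue was taken by water extraction and wax residue by chloroform extraction. Inner residue was measured in fruit after both extractions. Extracts were dried under N2, taken up in acetone and analysed by GC. Values are mg/kg on a whole-fruit basis.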

Series [11] has as its system Fruit surface. Briefly: Drug residues on Citrus sinensis cvs. Salustiana (Salustiana oranges) fruit surface at 600 mg/L treated for 3 min at 20 degC postharvest measured after overnight incubation at 17 degC by GC analysis. The format is ADME. The conditions noted are these: 0.05 h. In short, it runs like this:
as §3

The subject of series [12] is Fruit. As to the kind of experiment: Total drug residues in Citrus sinensis cvs. Salustiana (Salustiana oranges) fruit at 600 mg/L treated for 1 min at 20 degC postharvest measured after overnight incubation at 17 degC in presence of 2% SBC by GC analysis. The series is classed as ADME. In short, it runs like this: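 'Salustiana' oranges were water-washed, dried, dipped, then dried overnight at 17 °C in the dark. Unextracted fruit were used for total residues. Peel from five oranges was frozen at -18 °C. 5 g homogenized peel was extracted with 10 mL ethyl acetate/hexane (1/1) plus 2 g NaCl, shaken 30 min, then 1 mL of organic layer was dried under N2, redissolved in acetone, and run by GC without cleanup. Results are on a whole-fruit basis.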

In series [13] the test system is Penicillium digitatum. Briefly: Fungicidal activity against Penicillium digitatum infected Valenica oranges assessed as fruit weight loss at 600 mg/L treated for 1 min at 20 degC postharvest at 20 hr after fungal conidial inoculation measured after 21 days of storage at 17 degC in presence of 2% SBC (water Rvb = 11.89%). The format is functional.
Series [14] concerns Penicillium digitatum. As to the kind of experiment: Fungicidal activity against TBZ-sensitive Penicillium digitatum infected Nova mandarins assessed as postharvest green mold incidence at 400 mg/L treated for 1 min at 40 degC at 20 hr after fungal conidial inoculation measured after 5 days of storage at 20 degC in presence of 1% SBC (water Rvb = 93.3%). The series is classed as functional. In outline:
as §2

For series [15], the system named is Fruit. As to the kind of experiment: Drug residues in Citrus sinensis cvs. Valencia late (Valencia oranges) at 600 mg/L treated for 1 min at 20 degC postharvest measured after 20 days of storage at 17 degC in presence of 2% SBC by GC analysis. The series is classed as ADME. In short, it runs like this: as §1
Series [16] relates to Inner fruit. Briefly: Drug residues in Citrus sinensis cvs. Salustiana (Salustiana oranges) inner fruit at 600 mg/L treated for 3 min at 20 degC postharvest measured after overnight incubation at 17 degC by GC analysis. The conditions noted are these: 0.05 h. The format is ADME. In outline: as §3
The subject of series [17] is Penicillium digitatum. As to the kind of experiment: Fungicidal activity against Penicillium digitatum infected Valenica oranges assessed as fruit weight loss at 400 mg/L treated for 1 min at 40 degC postharvest at 20 hr after fungal conidial inoculation measured after 7 days of storage at 17 degC in presence of 1% SBC (water Rvb = 4.49%). The format is functional.

Series [18] has as its system Penicillium digitatum. As to the kind of experiment: Fungicidal activity against TBZ-sensitive Penicillium digitatum infected Valencia oranges assessed as postharvest green mold incidence at 600 mg/L treated for 1 min at 20 degC at 20 hr after fungal conidial inoculation measured after 7 days of storage at 20 degC (water Rvb = 92.5%). The format is functional.
For series [19], the system named is Penicillium digitatum. Briefly: Fungicidal activity against TBZ-sensitive Penicillium digitatum infected Nova mandarins assessed as postharvest green mold incidence at 200 mg/L treated for 1 min at 50 degC at 20 hr after fungal conidial inoculation measured after 5 days of storage at 20 degC (water Rvb = 98.3%). The format is functional. In outline: as §2

In the case of `c1ccc2[nH]c(-c3cscn3)nc2c1` [THIABENDAZOLE], the Activity turned out to be 40% in series [1]; 23.3% in series [2]; 55.8% in series [3]; 21.7% in series [4]; 8.85% in [6]; 9.2% in series [8]. The Activity in [13] was determined as 13.39%; in [14], 5%; in series [17], 3.98%; in series [18], 31.7%; in series [19], 3.3%. The Drug uptake was 0.45 mg/kg in series [5]; 1.54 mg/kg in series [7]; 0.65 mg/kg in series [9]; 0.53 mg/kg in series [10]; 0.69 mg/kg in [11]; 0.91 mg/kg in series [12]. Moreover, the Drug uptake came to 1.38 mg/kg in series [15] and 0.13 mg/kg in [16].
